From article PMC3160560 (Investigational New Drugs, 2010)
Read-outs that look alike come from different tables or passages of the source.

Assays:
[1] = tested on: aurora-A (AURKA); details: read-out: IC50 aurora-A; cited from earlier work
[2] = tested on: ATP-binding cassette B1 (ABCB1/MDR1); details: in vitro; ref unpublished data (b4), 26; cited from earlier work
[3] = cited from earlier work
[4] = biological target: fms-related tyrosine kinase 3 (FLT3); details: read-out: IC50 FLT3; panel of 32 kinases; cited from earlier work
[5] = biological target: vascular endothelial growth factor receptor 3 (FLT4, VEGFR3); details: read-out: IC50 FLT4 (VEGFR3); panel of 32 kinases; cited from earlier work
[6] = tested on: aurora-B (AURKB); details: read-out: IC50 aurora-B; cited from earlier work
[7] = tested on: ATP-binding cassette G2 (ABCG2/BCRP); details: in vitro; ref unpublished data (b4), 26; cited from earlier work
[8] = toxicity in first treatment cycle; format: in vivo, human; details: for Neutropenia grade 3–4: No (No. patients) / Neutropenia grade 3–4: Yes (No. patients): cycle 1, RP2D
In short: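 Adverse events in cycle 1 were graded by NCI-CTC v3.0. Phase II patients received 330 mg/m2 on days 1, 8 and 15 (6-h) or 500 mg/m2 on days 1 and 15 (24-h) every 28 days. Genotypes were compared by two-sided chi-square.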

[9] = tested on: ret proto-oncogene (RET); details: read-out: IC50 RET; panel of 32 kinases; cited from earlier work
[10] = tested on: aurora-C (AURKC); details: read-out: IC50 aurora-C; cited from earlier work
[11] = pharmacokinetics in phase I cancer patients; format: in vivo, human
In short: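 In the phase I trial, the test compound was given IV on days 1, 8 and 15 every 28 days. Doses were 45–400 mg/m2 by 6-h infusion or 250–330 mg/m2 by 3-h infusion. Blood was sampled on days 1–4, 8, 15–18 and 22 of cycle 1. Clearance (L/hour/m2) came from non-compartmental analysis. Genotypes came from TaqMan assays on blood DNA and were compared by t-test/ANOVA.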

[12] = tested on: histone H3 phosphorylation; assay: histone H3 phosphorylation in skin biopsies by immunohistochemistry; format: in vivo, human
In short: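 Skin biopsies were taken at baseline and 10 min before the end of the first infusion of cycle 1. Phospho-histone H3 was stained by immunohistochemistry, giving the % change in positive cells. AURKB genotypes were compared by t-test/ANOVA.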

[13] = AURKA 91A > T AT, total 6 patients
[14] = AURKA 169G > A GA, total 11 patients
[15] = AURKA 169G > A GG, total 18 patients
[16] = AURKB 893G > A GA, total 8 patients
[17] = FLT3 738C > T CC, total 5 patients
[18] = FLT3 738C > T TT, total 10 patients
[19] = FLT4 1480A > G AG, total 7 patients
[20] = KDR 54G > A AA, total 5 patients
[21] = KDR 54G > A GA, total 16 patients
[22] = KDR 54G > A GG, total 9 patients
[23] = KDR 1192G > A GA, total 3 patients
[24] = KDR −92G > A AG, total 7 patients
[25] = KDR −92G > A GG, total 20 patients
[26] = KDR −604T > C TT, total 6 patients
[27] = RET 135G > A AA, total 3 patients (3 missing)
[28] = RET 135G > A GA, total 8 patients (3 missing)
[29] = RET 37412G > A GA, total 5 patients

CO[C@@H](C(=O)N1Cc2n[nH]c(NC(=O)c3ccc(N4CCN(C)CC4)cc3)c2C1)c1ccccc1 [Danusertib]
IC50 [1]: […] | substrate for efflux protein ABCB1 [2]: substrate | clearance ([3]; 3-hour infusion schedule): 16.2 L/hour/m^2 | clearance ([3]; 6-hour infusion schedule): 18.0 L/hour/m^2 | dose linearity of pharmacokinetics ([3]; over the dose-range studied, phase I): linear pharmacokinetics | elimination half-life ([3]; phase I study, intravenous): about 30 h | plasma clearance (range) ([3]; phase I study, intravenous): 10 to 59 L/h | IC50 [4]: < 500 nM | IC50 [5]: < 500 nM | IC50 [6]: […] | substrate for efflux protein ABCG2 [7]: substrate | Any toxicity grade 1–4 during cycle 1 ([8]; All patients N = 63): 51 (81) n (%) | Any toxicity grade 3 or 4 during cycle 1 ([8]; All patients N = 63): 22 (35) n (%) | Febrile neutropenia during cycle 1 ([8]; All patients N = 63): 1 (2) n (%) | Neutropenia grade 1–4 during cycle 1 ([8]; All patients N = 63): 34 (54) n (%) | Neutropenia grade 3 or 4 during cycle 1 ([8]; All patients N = 63): 18 (29) n (%) | Any toxicity grade 1–4 during cycle 1 ([8]; Phase I patients N = 48): 37 (77) n (%) | Any toxicity grade 3 or 4 during cycle 1 ([8]; Phase I patients N = 48): 15 (31) n (%) | Febrile neutropenia during cycle 1 ([8]; Phase I patients N = 48): 1 (2) n (%) | Neutropenia grade 1–4 during cycle 1 ([8]; Phase I patients N = 48): 25 (52) n (%) | Neutropenia grade 3 or 4 during cycle 1 ([8]; Phase I patients N = 48): 12 (25) n (%) | Any toxicity grade 1–4 during cycle 1 ([8]; RP2D patients N = 30): 28 (93) n (%) | Any toxicity grade 3 or 4 during cycle 1 ([8]; RP2D patients N = 30): 15 (50) n (%) | Febrile neutropenia during cycle 1 ([8]; RP2D patients N = 30): 1 (3) n (%) | Neutropenia grade 1–4 during cycle 1 ([8]; RP2D patients N = 30): 19 (63) n (%) | Neutropenia grade 3 or 4 during cycle 1 ([8]; RP2D patients N = 30): […] | Neutropenia grade 3–4: No (No. patients) [8, 13]: 2 | Neutropenia grade 3–4: Yes (No. patients) [8, 13]: 4 | Neutropenia grade 3–4: No (No. patients) ([8]; AURKA 91A > T TT, total 4 patients): 4 | Neutropenia grade 3–4: No (No. patients) ([8]; AURKA 169G > A AA, total 1 patient): 1 | Neutropenia grade 3–4: No (No. patients) [8, 14]: 6 | Neutropenia grade 3–4: Yes (No. patients) [8, 14]: 5 | Neutropenia grade 3–4: No (No. patients) [8, 15]: 10 | Neutropenia grade 3–4: Yes (No. patients) [8, 15]: 8 | Neutropenia grade 3–4: No (No. patients) [8, 16]: 6 | Neutropenia grade 3–4: Yes (No. patients) [8, 16]: 2 | Neutropenia grade 3–4: No (No. patients) [8, 17]: 4 | Neutropenia grade 3–4: Yes (No. patients) [8, 17]: 1 | Neutropenia grade 3–4: Yes (No. patients) ([8]; FLT3 738C > T CT, total 15 patients): 8 | Neutropenia grade 3–4: No (No. patients) [8, 18]: 6 | Neutropenia grade 3–4: Yes (No. patients) [8, 18]: 4 | Neutropenia grade 3–4: No (No. patients) [8, 19]: 5 | Neutropenia grade 3–4: Yes (No. patients) [8, 19]: 2 | Neutropenia grade 3–4: No (No. patients) [8, 20]: 2 | Neutropenia grade 3–4: Yes (No. patients) [8, 20]: 3 | Neutropenia grade 3–4: No (No. patients) [8, 21]: 10 | Neutropenia grade 3–4: Yes (No. patients) [8, 21]: 6 | Neutropenia grade 3–4: No (No. patients) [8, 22]: 5 | Neutropenia grade 3–4: Yes (No. patients) [8, 22]: 4 | Neutropenia grade 3–4: No (No. patients) [8, 23]: 2 | Neutropenia grade 3–4: Yes (No. patients) [8, 23]: 1 | Neutropenia grade 3–4: No (No. patients) ([8]; KDR 1192G > A GG, total 27 patients): 15 | Neutropenia grade 3–4: Yes (No. patients) ([8]; KDR 1719A > T AA, total 1 patient): 1 | Neutropenia grade 3–4: No (No. patients) ([8]; KDR 1719A > T AT, total 15 patients): 8 | Neutropenia grade 3–4: Yes (No. patients) ([8]; KDR 1719A > T TT, total 14 patients): 5 | Neutropenia grade 3–4: No (No. patients) ([8]; KDR −92G > A AA, total 3 patients): 3 | Neutropenia grade 3–4: No (No. patients) [8, 24]: 4 | Neutropenia grade 3–4: Yes (No. patients) [8, 24]: 3 | Neutropenia grade 3–4: No (No. patients) [8, 25]: 10 | Neutropenia grade 3–4: Yes (No. patients) [8, 25]: 10 | Neutropenia grade 3–4: Yes (No. patients) ([8]; KDR −604T > C CC, total 9 patients): 2 | Neutropenia grade 3–4: Yes (No. patients) ([8]; KDR −604T > C TC, total 15 patients): 8 | Neutropenia grade 3–4: No (No. patients) [8, 26]: 3 | Neutropenia grade 3–4: Yes (No. patients) [8, 26]: 3 | Neutropenia grade 3–4: No (No. patients) [8, 27]: 1 | Neutropenia grade 3–4: Yes (No. patients) [8, 27]: 2 | Neutropenia grade 3–4: No (No. patients) [8, 28]: 6 | Neutropenia grade 3–4: Yes (No. patients) [8, 28]: 2 | Neutropenia grade 3–4: No (No. patients) ([8]; RET 37412G > A AA, total 1 patient): 1 | Neutropenia grade 3–4: No (No. patients) [8, 29]: 2 | Neutropenia grade 3–4: Yes (No. patients) [8, 29]: 3 | Neutropenia grade 3–4: Yes (No. patients) ([8]; RET 37412G > A GG, total 24 patients): 10 | IC50 [9]: < 500 nM | IC50 [10]: 61 nM | Clearance d1c1 Mean ([11]; ABCB1 1236C > T CC, 16 patients): 17.8 L/hour/m^2 | Clearance d1c1 Mean ([11]; ABCB1 1236C > T CT, 21 patients): 18.3 L/hour/m^2 | Clearance d1c1 Mean ([11]; ABCB1 1236C > T TT, 10 patients): 18.6 L/hour/m^2 | Clearance d1c1 Mean ([11]; ABCB1 2677G > A/T GG, 17 patients): 18.2 L/hour/m^2 | Clearance d1c1 Mean ([11]; ABCB1 2677G > A/T GT, 20 patients): 18.5 L/hour/m^2 | Clearance d1c1 Mean ([11]; ABCB1 2677G > A/T TT, 10 patients): 17.7 L/hour/m^2 | Clearance d1c1 Mean ([11]; ABCB1 3435C > T CC, 13 patients): 19.5 L/hour/m^2 | Clearance d1c1 Mean ([11]; ABCB1 3435C > T CT, 21 patients): 17.7 L/hour/m^2 | Clearance d1c1 Mean ([11]; ABCB1 3435C > T TT, 13 patients): 17.8 L/hour/m^2 | Clearance d1c1 Mean ([11]; ABCG2 346G > A GA, 2 patients): 18.6 L/hour/m^2 | Clearance d1c1 Mean ([11]; ABCG2 346G > A GG, 45 patients): 18.2 L/hour/m^2 | Clearance d1c1 Mean ([11]; ABCG2 421C > A CA, 11 patients): 18.8 L/hour/m^2 | Clearance d1c1 Mean ([11]; ABCG2 421C > A CC, 36 patients): 18.1 L/hour/m^2 | Clearance d1c1 Mean ([11]; ABCG2 15994G > A AA, 3 patients): 16.5 L/hour/m^2 | Clearance d1c1 Mean ([11]; ABCG2 15994G > A GA, 21 patients): 18.2 L/hour/m^2 | Clearance d1c1 Mean ([11]; ABCG2 15994G > A GG, 23 patients): 18.5 L/hour/m^2 | Clearance d1c1 Mean ([11]; FMO3 15167G > A AA, 12 patients): 16.9 L/hour/m^2 | Clearance d1c1 Mean ([11]; FMO3 15167G > A GA, 20 patients): 18.1 L/hour/m^2 | Clearance d1c1 Mean ([11]; FMO3 15167G > A GG, 15 patients): 19.5 L/hour/m^2 | Clearance d1c1 Mean ([11]; FMO3 18281G > A AA, 1 patient): 34.0 L/hour/m^2 | Clearance d1c1 Mean ([11]; FMO3 18281G > A GA, 11 patients): 17.2 L/hour/m^2 | Clearance d1c1 Mean ([11]; FMO3 18281G > A GG, 35 patients): 18.1 L/hour/m^2 | Clearance d1c1 Mean ([11]; FMO3 21443A > G AA, 27 patients): 19.2 L/hour/m^2 | Clearance d1c1 Mean ([11]; FMO3 21443A > G AG, 18 patients): 16.9 L/hour/m^2 | Clearance d1c1 Mean ([11]; FMO3 21443A > G GG, 2 patients): 16.4 L/hour/m^2 | Clearance day 1 cycle 1, Median ± SD ([11]; phase I patients, n = 47): 17.8 ± 5.8 L/hour/m^2 | decrease in histone H3 phosphorylation ([12]; AURKB 893G > A heterozygous genotype (GA), SD 12.2%): 84% | decrease in histone H3 phosphorylation ([12]; AURKB 893G > A homozygous wild type genotype (GG), SD 13.3%): 91% | Histone H3 phosphorylation, % change in number of positive cells, Median ± SD ([12]; phase I patients, n = 28, skin, baseline vs 10 min before end of first infusion): -92.3 ± 13.1 Δ%
